Experimental data as given in PMC9279720 (Acta Pharmaceutica Sinica. B, 2021).

Assays:
[1] = tested on: HCMV ADCREGFP; test: HCMV replication assay; assay type: cell-based, Human cytomegalovirus (HCMV); settings: for SI (selectivity index, CC50/EC50): CC50 (HFF) / EC50 (HCMV); for Antiviral activity/potency in words: concentrations up to 50 μmol/L
[2] = Cell viability assay; assay type: cell-based; settings: human, HFF cells (no virus)
[3] = biological target: T1, pUL89-C (Human cytomegalovirus, UniProt P16732); test: In vitro pUL89-C endonuclease assay; assay type: biochemical, HCMV; settings: read-out: Endonuclease inhibition (%) at 20 μmol/L
T1 sequence (P16732 418-674 limits assumed): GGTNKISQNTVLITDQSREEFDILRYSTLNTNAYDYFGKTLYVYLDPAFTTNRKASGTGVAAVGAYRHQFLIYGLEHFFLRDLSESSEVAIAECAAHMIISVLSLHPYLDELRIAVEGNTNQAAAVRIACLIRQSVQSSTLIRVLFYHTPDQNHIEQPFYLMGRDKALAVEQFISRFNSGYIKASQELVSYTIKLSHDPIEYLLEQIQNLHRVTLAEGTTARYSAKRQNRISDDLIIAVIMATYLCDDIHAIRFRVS

[4] = tested on: HFF cells; test: Cell viability assay; assay type: cell-based; settings: for Cytotoxicity in words: HFFs
[5] = tested on: HCMV ADCREGFP; test: Time of addition assay; assay type: cell-based, Human cytomegalovirus (HCMV); settings: 5 × EC50, added at indicated times post infection
Procedure, shortened: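 HFFs seeded at 1.75 × 10^4 cells/well, grown 24 h in DMEM/10% FBS/1% P/S, then inoculated at MOI 0.01. Cells were held in DMEM with 5% FBS, 1% P/S and 0.5% DMSO until compound was added. GFP intensity was read after lysis; triplicate-well means were normalized to DMSO.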

[6] = tested on: HCMV ADCREGFP; test: Compound withdrawal assay; assay type: cell-based, Human cytomegalovirus (HCMV); settings: 5 × EC50, removed at indicated times, read at 168 h
Procedure, shortened: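 HFFs in DMEM/5% FBS, inoculated with the virus at MOI 0.01 for 2 h before compound or 0.5% DMSO was added. At each withdrawal time, wells were washed twice in PBS and refed with 0.5% DMSO medium. Cells were lysed in Tris/DTT/Triton buffer and GFP read at ex/em 495/515 nm. Triplicate-well means.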

[7] = Plasma stability assay, human plasma; assay type: in vitro ADME; settings: for half-life at 1 μmol/L: human, plasma, pH 7.4; for Plasma stability in words: species not told apart in the sentence (human and mouse in Table 3)
Procedure, shortened: (§1)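 Test compound (1 μmol/L final) incubated at 37 °C in human or CD-1 mouse plasma diluted to 80% with 0.1 mol/L potassium phosphate, pH 7.4. Aliquots taken at time points up to […], quenched with acetonitrile/0.1% formic acid and centrifuged at 4 °C. Percent remaining and half-life determined by LC/MS/MS.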

[8] = Plasma stability assay, mouse plasma; assay type: in vitro ADME, mouse (CD-1); settings: CD-1, mouse, pH 7.4
Procedure, shortened: as §1

[9] = Microsomal stability assay, human liver microsomes; assay type: in vitro ADME; settings: for half-life at 1 μmol/L: human, liver microsomes, pH 7.4; for Microsomal stability in words: species not told apart in the sentence (human and mouse in Table 3)
Procedure, shortened: (§2)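 Test compound (1 μmol/L final) incubated at 37 °C with liver microsomes (human or CD-1 mouse; 0.5 mg/mL protein) and 1 mmol/L MgCl2 in 0.1 mol/L potassium phosphate, pH 7.4. Reaction started with NADPH (1 mmol/L final); a no-NADPH control and a verapamil positive control were run alongside. Samples taken up to 60 min and quenched in acetonitrile/0.1% formic acid. Half-life determined by LC/MS/MS.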

[10] = Microsomal stability assay, mouse liver microsomes; assay type: in vitro ADME; settings: CD-1, mouse, pH 7.4
Procedure, shortened: as §2

[11] = Parallel artificial membrane permeability assay; assay type: in vitro ADME; settings: for Papp at 5 h, 2 μmol/L: PAMPA
Procedure, shortened: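 Pre-coated lipid PAMPA plate system. Donor wells held test compound at 2 μmol/L in DPBS; acceptor wells held blank DPBS. Incubated 5 h at 25 °C without agitation. Donor and acceptor concentrations measured by LC/MS/MS. Pe calculated from an equilibrium-concentration equation (filter area 0.3 cm2). Compounds classed as high or low permeability at a cutoff of 1.5 × 10−6 cm/s.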

Row | Compound | SI (selectivity index, CC50/EC50) [1] | CC50 at 168 h [2] [µM] | inhibition at 20 µM [3] [%] | further results
1 | Nc1nc(O)c2ncn(COC(CO)CO)c2n1 [Compound 1, ganciclovir, reference compound] | >50 | > 50 | – | –
2 | O=C(NCc1ccc(F)cc1)c1cn(Cc2ccc(F)cc2)cc(O)c1=O [Compound 8b] | 8.2 | 6.4 ± 3.7 | 7 | –
3 | O=C(NCc1ccccc1)c1cn(Cc2ccc(F)cc2)cc(O)c1=O [Compound 8d] | 4.7 | 7.1 ± 6.4 | 9 | –
4 | O=C(NCc1ccccc1F)c1cn(Cc2ccc(F)cc2)cc(O)c1=O [Compound 8e] | 3.6 | 5.8 ± 2.1 | 6 | –
5 | O=C(NCc1cccc(F)c1)c1cn(Cc2ccc(F)cc2)cc(O)c1=O [Compound 8f] | 4.0 | 3.9 ± 1.8 | 7 | –
6 | O=C(NCc1ccc(Cl)cc1F)c1cn(Cc2ccc(F)cc2)cc(O)c1=O [Compound 8k] | 4.4 | 2.4 ± 0.07 | 14 | –
7 | O=C(NCc1ccc(F)c(Cl)c1)c1cn(Cc2ccc(F)cc2)cc(O)c1=O [Compound 8n] | 6.3 | 3.9 ± 2.3 | 5 | –
8 | O=C(NCc1c(F)cccc1Cl)c1cn(Cc2ccc(F)cc2)cc(O)c1=O [Compound 8p] | – | – | 5 | viability at 168 h, 50 μmol/L [2]: ~50%; Cytotoxicity in words [4]: cytostatic but not a cytotoxic effect; Metabolic activity compared to DMSO (MTS assay) ([4]; across all compound concentrations 0.2–50 μmol/L): approximately 50%
9 | O=C(NCc1ccc(Br)cc1F)c1cn(Cc2ccc(F)cc2)cc(O)c1=O [Compound 8q] | >41 | > 25 | 9 | –
10 | N#Cc1ccc(CNC(=O)c2cn(Cc3ccc(F)cc3)cc(O)c2=O)c(F)c1 [Compound 8r] | >42 | > 50 | 5 | –
11 | Cc1cc(CNC(=O)c2cn(Cc3ccc(F)cc3)cc(O)c2=O)ccc1F [Compound 8s] | 10 | 10 ± 5.4 | 6 | –
12 | O=C(NCc1ccc(C(F)(F)F)cc1F)c1cn(Cc2ccc(F)cc2)cc(O)c1=O [Compound 8u] | >46 | > 25 | 3 | –
13 | O=C(NCc1cc(F)c(F)cc1F)c1cn(Cc2ccc(F)cc2)cc(O)c1=O [Compound 8v] | 8.1 | 5.7 ± 2 | 5 | –
14 | O=C(Nc1ccc(F)cc1)c1cn(Cc2ccc(F)cc2)cc(O)c1=O [Compound 9b] | 6.4 | 5.6 ± 1.3 | 9 | –
15 | CC1(C)OB(c2ccc(NC(=O)c3cn(Cc4ccc(F)cc4)cc(O)c3=O)cc2)OC1(C)C [Compound 9c] | >17 | > 50 | 7 | Antiviral activity/potency in words [1]: decreased potency; Cytotoxicity in words [4]: no cytotoxicity
16 | CC(NC(=O)c1cn(Cc2ccc(F)cc2)cc(O)c1=O)c1ccc(F)cc1F (centres unmarked) [Compound 10] | >94 | > 50 | 5 | –
17 | CN(Cc1ccc(F)cc1F)C(=O)c1cn(Cc2ccc(F)cc2)cc(O)c1=O [Compound 11] | 8.6 | 12 ± 4.9 | 6 | –
18 | O=C(NCCc1ccc(F)cc1F)c1cn(Cc2ccc(F)cc2)cc(O)c1=O [Compound 12] | >116 | > 50 | 10 | Time of addition, result in words [5]: inhibit viral replication at a stage between when GCV and LTV are active; Compound withdrawal, result in words [6]: inhibit a step in viral replication between LTV and GCV; half-life at 1 μmol/L [7]: > 24 h; Plasma stability in words [7]: excellent; half-life at 1 μmol/L [8]: > 24 h; half-life at 1 μmol/L [9]: 0.668 ± 0.03 h; Microsomal stability in words [9]: good; half-life at 1 μmol/L [10]: 0.433 ± 0.0167 h; PAMPA permeability class [11]: high permeability; Papp at 5 h, 2 μmol/L [11]: 45 ± 9 nm/s
19 | O=C(NCc1ccc(F)cc1F)c1cn(Cc2ccccc2)cc(O)c1=O [Compound 13] | >50 | > 50 | 6 | Time of addition, result in words [5]: active similar to, or possibly later than, LTV; Compound withdrawal, result in words [6]: viral replication recovered similarly to GCV; half-life at 1 μmol/L [7]: > 24 h; Plasma stability in words [7]: excellent; half-life at 1 μmol/L [8]: > 24 h; half-life at 1 μmol/L [9]: 1.7 ± 0.197 h; Microsomal stability in words [9]: good; half-life at 1 μmol/L [10]: 0.895 ± 0.00667 h; PAMPA permeability class [11]: high permeability; Papp at 5 h, 2 μmol/L [11]: 91 ± 11 nm/s
20 | O=C(NCc1ccc(F)cc1F)c1cn(C2CC2)cc(O)c1=O [Compound 14] | >5.2 | > 25 | 7 | –
21 | O=C(NCc1ccc(F)cc1F)c1c[nH]cc(O)c1=O [Compound 15] | >6.3 | > 50 | 7 | –
22 | O=C(NCc1ccc(F)cc1F)c1cn(Cc2ccc(F)cc2)ccc1=O [Compound 17] | >7.6 | > 50 | 5 | –
23 | CCOC(=O)c1cn(Cc2ccc(F)cc2)ccc1=O [Compound 42] | – | > 50 | 7 | Antiviral activity/potency in words [1]: no antiviral activity
24 | COc1cccc(N2CCN(C3=Nc4c(F)cccc4[C@H](CC(=O)O)N3c3cc(C(F)(F)F)ccc3OC)CC2)c1 [LTV, letermovir, reference compound] | – | – | – | Compound withdrawal, result in words [6]: the viral infection rebounded quickly compared to GCV
